Autophagy HCS: autophagy modulation, high-content screen; MEF GFP-LC3 puncta imaging; test concentration mostly 10 µM; calls only at 10 µM (by protocol); hit rate 0.98% among 190,000; AID 463193;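 active = percentage of spot-positive cells more than 3 SD above its plate mean, without a fluorescence outlier flag or 80% toxicity; inconclusive = no clear call, values can overlap the other calls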;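 also: spot-positive cell cutoff set from DMSO-treated cells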
Ins promoter up: MIN6 insulin promoter up-regulation | MIN6 insulin promoter-GFP reporter, high-content imaging; stronger effect = higher value | z-score at 5 µM | hit rate 0.3% among 190,000;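 active = z-score above 3 at 5 µM with at least 500 cells counted in the well; inconclusive = wells under 500 cells, flagged as cytotoxic or low count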
SDO1 yeast rescue: sdo1-depleted yeast growth rescue; S. cerevisiae sdo1-depleted JHY4D growth rescue, OD600 30 h; stronger effect = higher value; pdr5 snq2 efflux-pump mutant strain; z-score at 10 µM; hit rate 0.21% among 140,000;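 active = z-score above 3 at both the 24 hr and the 30 hr optical density reads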;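 also: z-score against mean and SD of all compound wells on the same plate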
ABCG2 inh: human ABCG2 inhibition, ABCB1 as counter-screen; Q9UNQ0; IgMXP3 cells, JC-1 efflux, flow cytometry; inhibition, % at 6.6 µM; hit rate 0.1% among 190,000; AID 1325;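 active = inhibition above 80%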;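 also: 0% = DMSO and 100% = nicardipine control wells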
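material = IgMXP3 (ABCG2) plus far-red-tagged CCRF-Adr (ABCB1) cells | amount = 3 million cells/mL, equal mix of both lines | also added = JC-1 transporter substrate | dosing = one concentration, 6.6 µM final | schedule = 10 min at 25 °C | measured by = flow cytometric JC-1 green MFI at 530 nm | read-out basis = percent efflux inhibition, scaled nicardipine 100% to DMSO 0%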
ABCB1 block: blocks JC-1 efflux by human ABCB1 transporter; CCRF-Adr cells, flow cytometry; inhibition, % at 6.6 µM; hit rate 0.067% among 190,000; in the data active = inhibition above about 40%;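 also: 0% = vehicle and 100% = reference inhibitor; higher value means more JC-1 retained so stronger ABCB1 efflux block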
ROMK mod: modulates human ROMK potassium channel activity. P48048. Tet-inducible ROMK, thallium flux fluorescence; actives lie on both sides. B-score at 10 µM. hit rate 2% among 130,000. AID 1918;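 active = signal ratio slope over the read window, or its plate-corrected B-score, at least 3 SD from the plate mean, either direction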;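 also: B-score of the F/F0 ratio slope over 7 to 12 s after thallium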
Target sequence (P48048 whole entry, looked up): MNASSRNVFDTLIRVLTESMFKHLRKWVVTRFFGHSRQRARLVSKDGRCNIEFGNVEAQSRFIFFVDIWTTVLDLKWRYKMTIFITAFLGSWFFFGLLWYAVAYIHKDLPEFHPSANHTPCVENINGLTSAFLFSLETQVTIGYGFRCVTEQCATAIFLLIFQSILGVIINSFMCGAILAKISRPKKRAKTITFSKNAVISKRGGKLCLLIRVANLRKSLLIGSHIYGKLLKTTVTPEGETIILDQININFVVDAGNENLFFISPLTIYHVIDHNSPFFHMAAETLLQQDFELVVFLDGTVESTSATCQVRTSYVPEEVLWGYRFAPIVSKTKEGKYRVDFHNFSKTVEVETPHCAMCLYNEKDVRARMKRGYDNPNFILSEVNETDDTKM
ROMK retest: retested hit modulating human ROMK potassium channel; shares compounds with ROMK mod; ROMK thallium flux, fluorescence ratio; stronger effect = lower value; normalized thallium flux (F/F0 slope) at 10 µM; hit rate 54% among 3,000; AID 1917;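 active = Flux at 10 µM at least 3 SD below or above vehicle control mean in one or both replicates; inconclusive = no clear call, values can overlap the other calls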
Numbers without * were called inactive; i = inactive; ? = inconclusive; · = no result given; + = active, no number. In the library only some 2.3% were active in any assay of this set; here they are far more common.

SMILES	Autophagy HCS	Ins promoter up	SDO1 yeast rescue	ABCG2 inh	ABCB1 block	ROMK mod	ROMK retest
O=C(Nc1cccnc1)c1ccc(Cl)c(S(=O)(=O)N2CCc3ccccc32)c1	i	0.24	·	-0.6	-0.2	-3.79*	0.0664*
O=C(O)CCC(=O)Nc1ccc(N2CCCCCC2)cc1	i	0.64	1.39	-0.2	0.0	5.09*	0.075
COc1ccc(OC)c(NC(=O)COC(=O)c2ccc(-n3cnnn3)cc2)c1	i	0.49	-0.36	0.8	0.1	1.13	·
COc1ccc(-c2c(C)nn3c(-c4ccccc4)cc(C)nc23)cc1	i	1.62	·	10.2	0.0	-0.0402	·
COc1ccc(C2OC(=O)Cc3cc(OC)c(OC)cc32)cc1 (stereo not drawn)	i	0.14	·	-0.9	-0.1	-2.54*	0.0858
Cc1nc(C(=O)NNC(=O)c2ccc(Cl)cc2)c(C(F)(F)F)o1	·	-0.02	·	·	·	-1.15	·
Cc1csc2ncnc(N3CCN(C(=S)Nc4ccc(F)cc4F)CC3)c12	·	-0.72	·	·	·	·	·
COCCNC(=O)/C(C#N)=C/c1ccc(C(=O)O)cc1	i	-1.05	·	6.9	0.1	-0.5	·
O=Nc1c(O)[nH]c2ccc(F)cc12	i	-0.71	·	9.0	2.4	-0.992	·
CC(C)=CC(=O)Nc1nc2ccc([N+](=O)[O-])cc2s1	i	-0.49	·	19.5	0.3	-0.249	·
COc1ccc(NC(=O)c2ccc(-c3ccc(C)c4ccccc34)o2)cc1	i	0.43	-1.34	-0.7	-0.9	1.74*	0.0751
COc1ccc(NC(=O)Cc2ccc(Cl)c(Cl)c2)cn1	i	-1.07	·	5.0	1.3	-1.05	·
COc1ccc2c(c1)CC/C(=C/c1cc(OC)c(OC)c(OC)c1)C2=O	i	2.07	·	3.5	1.2	0.166	·
CSc1ccc(Cl)c(C(=O)OCC(=O)NCC(C)C)c1	i	0.84	-0.86	6.3	0.7	0.139	·
COC(=O)c1ccc(-c2sc3nc(N4CCOCC4)c4c(c3c2N)CCCC4)o1	i	-0.16	-0.72	3.6	1.1	-4.29*	0.0582*
COc1ccc(-c2cc(C(=O)Nc3cc(S(=O)(=O)N4CCOCC4)ccc3N3CCOCC3)c3ccccc3n2)cc1	i	-3.45	·	2.0	4.3	1.77*	0.0648*
COc1ccccc1-c1cc(C(F)(F)F)nc(S(C)(=O)=O)n1	i	0.39	-2.55	3.3	0.7	-3.86*	0.0599*
CC(C)Cc1cc(C(=O)N2CCN(C(c3ccccc3)c3ccccc3)CC2)no1	i	-1.55	-0.57	0.4	0.3	·	0.0622*
COc1ccccc1C1(CCNC(C)c2cccs2)CCOC(C(C)C)C1 (stereo not drawn)	·	·	·	·	·	·	0.0412*
O=C(Nc1ccc(S(=O)(=O)N2CCCCC2)cc1)c1ccc(CN2CCOCC2)cc1	i	?	0.53	49.7	3.1	·	0.0594*
CCOc1ncccc1C(=O)OCC(=O)N(CC(C)C)C1CCS(=O)(=O)C1 (stereo not drawn)	i	0.3	·	-0.3	-0.3	0.416	·
Cc1ccc(S(=O)(=O)N2CCCCC2)cc1NC(=O)COC(=O)Cc1cccc(C(F)(F)F)c1	i	0.4	-0.53	4.2	0.4	-4*	0.0633*
COc1ccc(CNC(=O)N2CCN(c3ccc(F)cc3)CC2)cc1Cl	i	0.34	·	6.8	0.5	-3.01*	0.0746
CC(C)C1CC(CCN2CCCCC2)(c2ccccc2)CCO1 (stereo not drawn)	i	-1.06	·	4.5	0.3	-0.319	·
O=C(O)/C=C/C(=O)N1CCN(C(c2ccccc2)c2ccccc2)CC1	·	-0.27	·	·	·	·	·
CCOC(=O)c1ccc(N2C(=O)c3n[nH]c(C)c3C2c2ccc(OC)cc2)cc1 (stereo not drawn)	i	0.57	1.32	6.0	1.3	·	·
O=C(O)CCN1C(=O)CC(N2C(=O)/C(=C/c3ccc(Cl)cc3)SC2=S)C1=O (stereo not drawn)	i	0.23	-0.79	-1.6	0.0	-2.04*	0.044*
CSc1ccc(CN(C)CC(=O)Nc2c(F)cccc2F)cc1	i	-0.48	·	3.1	0.8	-0.289	·
CCCC1Cc2nc(Cl)c(C#N)cc2CO1 (stereo not drawn)	·	0.31	·	·	·	·	·
